ChEMBL document CHEMBL1142921, “Synthesis of DL-standishinal and its related compounds for the studies on structure-activity relationship of inhibitory activity against aromatase” (Bioorg Med Chem, 2007)

Experiments:
Settings in all cases: 0.5 h
Aromatase [1] = biological target: T1, Aromatase (Homo sapiens, UniProt P11511); test: Inhibition of human recombinant aromatase at 10 uM after 30 mins relative to control
T1 sequence (P11511 whole entry): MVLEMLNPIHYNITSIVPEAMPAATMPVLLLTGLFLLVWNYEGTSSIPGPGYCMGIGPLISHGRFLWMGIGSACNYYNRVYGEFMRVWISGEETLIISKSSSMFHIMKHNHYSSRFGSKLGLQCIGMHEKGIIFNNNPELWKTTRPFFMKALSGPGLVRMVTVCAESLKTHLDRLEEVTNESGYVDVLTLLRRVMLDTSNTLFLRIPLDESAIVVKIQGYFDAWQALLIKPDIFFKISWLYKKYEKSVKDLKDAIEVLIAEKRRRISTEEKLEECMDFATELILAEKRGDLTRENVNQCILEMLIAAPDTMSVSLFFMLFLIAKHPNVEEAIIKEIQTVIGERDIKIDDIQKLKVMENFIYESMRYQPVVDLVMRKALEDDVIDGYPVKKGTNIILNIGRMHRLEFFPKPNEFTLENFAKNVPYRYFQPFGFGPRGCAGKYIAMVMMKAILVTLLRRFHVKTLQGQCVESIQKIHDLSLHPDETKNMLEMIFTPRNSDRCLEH
Method in brief: (§1)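 Human recombinant aromatase (CYP19) expressed in insect cells via baculovirus; fluorogenic substrate methoxy-4-trifluoromethylcoumarin, 3 µM in the reaction. Compounds in acetone, serially diluted 1:3 in NADPH-cofactor buffer. Reaction started with prewarmed enzyme–substrate mix, 30 min at 37 °C. Fluorescence read at 409 nm excitation / 530 nm emission. Blank lacks enzyme. Inhibition as % of no-inhibitor control; mean ± SD, n = 4; Student t test.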

Aromatase [2] = biological target: T1, Aromatase; test: Inhibition of human recombinant aromatase at 300 nM after 30 mins relative to control; method in brief: as §1
Aromatase [3] = biological target: T1, Aromatase; test: Inhibition of human recombinant aromatase at 3 uM after 30 mins relative to control; method in brief: as §1
Aromatase [4] = biological target: T1, Aromatase; test: Inhibition of human recombinant aromatase at 1 uM after 30 mins relative to control; method in brief: as §1

inhibition at 10 µM (Aromatase [1]) [%] | inhibition at 0.3 µM (Aromatase [2]) [%] | inhibition at 3 µM (Aromatase [3]) [%] | inhibition at 1 µM (Aromatase [4]) [%] | SMILES
19.8 | < 0 | 6.7 | 18.1 | COc1cc2c(cc1C(C)C)C(=O)C[C@H]1C(C)(C)CCC[C@]21C
19.8 | 16.2 | 18.6 | 19.7 | COc1cc2c(cc1C(C)C)C=C[C@@H]1C(C)(C)CCC[C@]21C
4.8 | 9 | 4.1 | 2.2 | COc1cc2c(cc1C(C)C)CC[C@H]1C(C)(C)CCC[C@]21C
19.7 | 15.2 | 18.4 | 15.9 | COc1cc2c(cc1C(C)C)CC[C@@H]1C(C)(C)CCC[C@]21C
92.5 | 89.3 | 83.8 | 91.1 | N#Cc1ccc(C(c2ccc(C#N)cc2)n2cncn2)cc1 [LETROZOLE]
19.5 | 20.7 | 23.9 | 28.7 | COc1cc2c(cc1C(C)C)C(=O)C[C@@H]1C(C)(C)CCC[C@]21C

SMILES | inhibition at 10 µM (Aromatase [1]) [%] | inhibition at 0.3 µM (Aromatase [2]) [%] | inhibition at 3 µM (Aromatase [3]) [%] | inhibition at 1 µM (Aromatase [4]) [%]
CC(C)c1cc(C=O)c([C@@]2(C)CCCC(C)(C)[C@H]2C=O)cc1O | 25.1 | 22.2 | 24.9 | 24.5
CC(=O)N1CCN(c2ccc(OC[C@H]3CO[C@](Cn4ccnc4)(c4ccc(Cl)cc4Cl)O3)cc2)CC1 [KETOCONAZOLE] | 87.9 | 81.7 | 87.5 | 84.2
CC(C)c1cc(C=O)c([C@@]2(C)CCCC(C)(C)[C@@H]2C=O)cc1O | 9.2 | 5.9 | 3.3 | < 0
CC(C)c1cc(C=O)c2c(c1O)[C@H](O)[C@H]1C(C)(C)CCC[C@]21C [STANDISHINAL] | 23.7 | 1.1 | 6.7 | 10.3
